Several values for one entry are separate records, joined by “and”; a condition that tells them apart may be missing. Equal values may be shown once.
What was measured:
[1] = DPPH free radical scavenging; details: for DPPH radical scavenging % inhibition: at 100 μg/mL; for DPPH radical scavenging IC50: concentrations 100, 50, 25, 10 μg/mL, graphical method
Outline: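 DPPH (3.92 mg per 100 mL of 82% methanol) was combined with test compound at final 100, 50, 25 or 10 μg/mL and incubated 1 h at 25 °C in the dark. Absorbance at 517 nm. Scavenging % = […]. Triplicate, ascorbic acid positive control, IC50 obtained graphically.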

[2] = molecular target: calf intestinal alkaline phosphatase (CIAP) (Bos taurus, UniProt P19111); assay: Calf intestinal alkaline phosphatase inhibition assay; format: biochemical
Chain of calf intestinal alkaline phosphatase (CIAP) (P19111 20-533): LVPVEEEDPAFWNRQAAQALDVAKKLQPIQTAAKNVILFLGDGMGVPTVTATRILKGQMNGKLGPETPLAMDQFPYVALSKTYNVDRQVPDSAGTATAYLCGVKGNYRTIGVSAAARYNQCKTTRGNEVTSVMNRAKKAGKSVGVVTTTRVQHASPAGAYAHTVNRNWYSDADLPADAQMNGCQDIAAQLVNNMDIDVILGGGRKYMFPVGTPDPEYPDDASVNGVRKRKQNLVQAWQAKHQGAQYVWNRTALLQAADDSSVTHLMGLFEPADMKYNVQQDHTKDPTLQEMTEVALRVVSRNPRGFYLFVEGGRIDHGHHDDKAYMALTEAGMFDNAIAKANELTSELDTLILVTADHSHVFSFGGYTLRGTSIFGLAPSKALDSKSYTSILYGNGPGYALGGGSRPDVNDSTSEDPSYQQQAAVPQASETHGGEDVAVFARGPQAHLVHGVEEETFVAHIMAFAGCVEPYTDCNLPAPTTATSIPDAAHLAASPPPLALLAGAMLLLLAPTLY

| Compound | DPPH radical scavenging % inhibition [1] | alkaline phosphatase inhibitory activity (in words) [2] | DPPH radical scavenging IC50 [1] |
| --- | --- | --- | --- |
| 4-(2-Hydroxyphenyl)-6-(2-methoxyphenyl)-3,4,6,7-tetrahydro-1H-pyrrolo[3,4-d]pyrimidine-2,5-dione [4i] | less than 50% | good activity | – |
| 4-(2-Hydroxyphenyl)-6-(2-nitrophenyl)-3,4,6,7-tetrahydro-1H-pyrrolo[3,4-d]pyrimidine-2,5-dione [4h] | approximately 70% | moderate activity | 1.72 µg/mL |
| 4-(2-Hydroxyphenyl)-6-(3-methoxyphenyl)-3,4,6,7-tetrahydro-1H-pyrrolo[3,4-d]pyrimidine-2,5-dione [4k] | less than 50% | no inhibition | – |
| 4-(4-Hydroxyphenyl)-6-(2-methoxyphenyl)-3,4,6,7-tetrahydro-1H-pyrrolo[3,4-d]pyrimidine-2,5-dione [3k] | less than 50% | low activities | – |
| 4-(4-Hydroxyphenyl)-6-(3-methoxyphenyl)-3,4,6,7-tetrahydro-1H-pyrrolo[3,4-d]pyrimidine-2,5-dione [3i] | less than 50% | no inhibition | – |
| 6-(4-Hydroxyphenyl)-6-(2-nitrophenyl)-3,4,6,7-tetrahydro-1H-pyrrolo[3,4-d]pyrimidine-2,5-dione [3h] | about 60% | moderate activity | 2.61 µg/mL |
| O=C1NC2=C(C(=O)N(Cc3ccccc3)C2)C(c2ccc(O)cc2)N1 (stereo not shown) [3a, 6-Benzyl-4-(4-hydroxyphenyl)-3,4,6,7-tetrahydro-1H-pyrrolo[3,4-d]pyrimidine-2,5-dione] | about 60% | no inhibition | 2.61 µg/mL |
| CCCCCCCCN1CC2=C(C1=O)C(c1ccc(O)cc1)NC(=O)N2 (stereo not shown) [3b, 4-(4-Hydroxyphenyl)-6-octyl-3,4,6,7-tetrahydro-1H-pyrrolo[3,4-d]pyrimidine-2,5-dione] | – | – | 2.6 µg/mL |
| O=C1NC2=C(C(=O)N(Cc3ccc(Cl)cc3)C2)C(c2ccc(O)cc2)N1 (stereo not shown) [3c, 6-(4-Chlorobenzyl)-4-(4-hydroxyphenyl)-3,4,6,7-tetrahydro-1H-pyrrolo[3,4-d]pyrimidine-2,5-dione] | less than 50% | low activities | – |
| O=C1NC2=C(C(=O)N(Cc3ccc(F)cc3)C2)C(c2ccc(O)cc2)N1 (stereo not shown) [3d, 6-(4-Fluorobenzyl)-4-(4-hydroxyphenyl)-3,4,6,7-tetrahydro-1H-pyrrolo[3,4-d]pyrimidine-2,5-dione] | less than 50% | – | – |
| O=C1NC2=C(C(=O)N(c3ccc(F)cc3)C2)C(c2ccc(O)cc2)N1 (stereo not shown) [3f, 6-(4-Fluorophenyl)-4-(4-hydroxyphenyl)-3,4,6,7-tetrahydro-1H-pyrrolo[3,4-d]pyrimidine-2,5-dione] | – | – | 2.86 µg/mL |
| O=C1NC2=C(C(=O)N(c3nc4ccccc4[nH]3)C2)C(c2ccc(O)cc2)N1 (stereo not shown) [3g, 6-(1H-Benzo[d]imidazol-2-yl)-4-(4-hydroxyphenyl)-3,4,6,7-tetrahydro-1H-pyrrolo[3,4-d]pyrimidine-2,5-dione] | – | – | 1.85 µg/mL |
| COc1ccc(N2CC3=C(C2=O)C(c2ccc(O)cc2)NC(=O)N3)cc1 (stereo not shown) [3j, 4-(4-Hydroxyphenyl)-6-(4-methoxyphenyl)-3,4,6,7-tetrahydro-1H-pyrrolo[3,4-d]pyrimidine-2,5-dione] | – | – | 2.48 µg/mL |
| O=C1NC2=C(C(=O)N(Cc3ccccc3)C2)C(c2ccccc2O)N1 (stereo not shown) [4a, 6-Benzyl-4-(2-hydroxyphenyl)-3,4,6,7-tetrahydro-1H-pyrrolo[3,4-d]pyrimidine-2,5-dione] | less than 50% | – | – |
| CCCCCCCCN1CC2=C(C1=O)C(c1ccccc1O)NC(=O)N2 (stereo not shown) [4b, 4-(2-Hydroxyphenyl)-6-octyl-3,4,6,7-tetrahydro-1H-pyrrolo[3,4-d]pyrimidine-2,5-dione] | – | – | 2.731 µg/mL and 2.73 µg/mL |
| O=C1NC2=C(C(=O)N(Cc3ccc(Cl)cc3)C2)C(c2ccccc2O)N1 (stereo not shown) [4c, 6-(4-Chlorobenzyl)-4-(2-hydroxyphenyl)-3,4,6,7-tetrahydro-1H-pyrrolo[3,4-d]pyrimidine-2,5-dione] | less than 50% | no inhibition | – |
| O=C1NC2=C(C(=O)N(Cc3ccc(F)cc3)C2)C(c2ccccc2O)N1 (stereo not shown) [4d, 6-(4-Fluorobenzyl)-4-(2-hydroxyphenyl)-3,4,6,7-tetrahydro-1H-pyrrolo[3,4-d]pyrimidine-2,5-dione] | less than 50% | – | – |
| O=C1NC2=C(C(=O)N(c3ccc(Cl)cc3)C2)C(c2ccccc2O)N1 (stereo not shown) [4e, 6-(4-Chlorophenyl)-4-(2-hydroxyphenyl)-3,4,6,7-tetrahydro-1H-pyrrolo[3,4-d]pyrimidine-2,5-dione] | 60% | – | – |
| O=C1NC2=C(C(=O)N(c3ccc(F)cc3)C2)C(c2ccccc2O)N1 (stereo not shown) [4f, 6-(4-Fluorophenyl)-4-(2-hydroxyphenyl)-3,4,6,7-tetrahydro-1H-pyrrolo[3,4-d]pyrimidine-2,5-dione] | highest percent of inhibition | low activities | 0.48 µg/mL |
| O=C1NC2=C(C(=O)N(c3nc4ccccc4[nH]3)C2)C(c2ccccc2O)N1 (stereo not shown) [4g, 6-(1H-Benzo[d]imidazol-2-yl)-4-(2-hydroxyphenyl)-3,4,6,7-tetrahydro-1H-pyrrolo[3,4-d]pyrimidine-2,5-dione] | 80% and 70–80% | no inhibition | 0.75 µg/mL |
| COc1ccc(N2CC3=C(C2=O)C(c2ccccc2O)NC(=O)N3)cc1 (stereo not shown) [4j, 4-(2-Hydroxyphenyl)-6-(4-methoxyphenyl)-3,4,6,7-tetrahydro-1H-pyrrolo[3,4-d]pyrimidine-2,5-dione] | – | low activities | 2.45 µg/mL |
| O=C1O[C@H]([C@@H](O)CO)C(O)=C1O [ascorbic acid, reference compound] | 97% | – | 0.25 µg/mL |

Source: PMC8892665 (ACS Omega, 2022)
